# According to ChEMBL document CHEMBL4513216, “Probing the Open Global Health Chemical Diversity Library for Multistage-Active Starting Points for Next-Generation Antimalarials” (ACS Infect Dis, 2020):
# Experiment: Toxicity liver stage against HepG2, at 10uM
# Type: cell-based
# Parameters: test concentration 10 uM, cell line HepG2-A16-CD81EGFP
# Details: human, HepG2-A16-CD81EGFP cells; read-out: INHIBITION
# Procedure, shortened: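 Uninfected HepG2-A16-CD81EGFP cells, 3 × 10^3 per well, 1536-well, plated on prespotted compound at 10 μM final, parasite-free screening media added to match infected plates; puromycin 10 μM positive, DMSO 0.5% negative; run in parallel with 48 h PbLuc assay at 37 °C, 5% CO2; viability by CellTiter-Glo luminescence, normalized to controls.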
row,Structure (SMILES),cytotoxicity at 10 µM [%]
1,CC1(C)Cc2ccccc2-c2nc(NCCCO)[nH]c(=O)c21,3.57
2,COCCCN(Cc1ccccn1)S(=O)(=O)Cc1ccccc1,14.4
3,Cc1cn2nc(N3CCCC3C(=O)N3CCN(C)CC3)sc2n1 (stereo not given),-12.6
4,CC(=O)N1CC[C@H]2NC(=O)N(Cc3ccccc3)C(=O)[C@H]21,4.47
5,Cc1nn(-c2cc(Cl)cc(Cl)c2)c(C)c1CCC(=O)O,3.8
6,Cn1nc(-c2cccc(Cl)c2)c(Br)c1C(=O)O,-56.5
7,Cc1nc(N(C)C)nc(C)c1NC(=O)c1ccccc1C(F)(F)F,-1.94
8,CCc1cnc(N2CC[C@@H]3CN(C(C)=O)CCO[C@@H]3C2)nc1,9.1
9,O=C(c1ccoc1)N1CC[C@@H]2[C@@H](CC1)OCCN2c1cccnc1,11.1
10,CCOCc1nn(CC2CC2)c2c1CN(C(=O)c1ccno1)CC2,1.99
11,COc1cc(N2CC[C@@H]3O[C@@H](c4ccnc(C)n4)C[C@H]3C2)ncn1,23.1
12,Fc1cccc(N2CCc3ncnc(C4CC4)c3CC2)c1,11.9
13,COCCn1cc(-c2cc(C(=O)N3CCCC3)c3ccccn23)nc1C,8.61
14,COc1cc(N2CC[C@H]3OCC[C@@]3(COc3nccc(C)n3)C2)ncn1,11.8
15,Cc1cc2nc(SCC(=O)N3CCOCC3)n(CCC(C)C)c(=O)c2[nH]1,10.8
16,CCc1cccc(-n2nnc(C(=O)O)c2-c2ccncc2)c1,7.77
17,c1cc(-c2nnc3sc(CCN4CCCC4)nn23)ccn1,-4.31
18,Cn1nc(C(=O)N2CCOCC2)cc1C(=O)Nc1cc(Cl)cc(Cl)c1,27.9
19,CCc1noc(C2CCCCN2C(=O)c2ccc(C)o2)n1 (stereo not given),14
20,Cc1nn(Cc2ccc(C(=O)NCCCN3CCCC3=O)o2)c(C)c1Br,9.35
21,CC(C)N1CCC(c2cnc(-c3cncnc3)cn2)CC1,2.55
22,Cc1cccc(CN2CCCC2c2cncc(Nc3nncs3)n2)c1 (stereo not given),-3.47

row,Structure (SMILES),cytotoxicity at 10 µM [%]
1,Cc1nc(C)c(C(=O)N2CCCC2(C)C(=O)NC2CCCC2)o1 (stereo not given),0.61
2,CC(=O)N1CCN(CCCOc2ccccc2F)CC(C(N)=O)C1 (stereo not given),-28.7
3,CNC(=O)c1cn[nH]c1C1(C)CCCN(Cc2nccn2C(C)C)C1 (stereo not given),-2.73
4,COc1ccc(C2Nc3cc(Cl)ccc3C3=NCCN32)cc1CO (stereo not given),-19.3
5,CC[C@@H]1C[C@H](C(F)(F)F)n2nc(C3CCN(S(=O)(=O)CC)CC3)cc2N1,-28.2
6,O=C1CO[C@H]2CN(Cc3ccccc3Br)C[C@@H]2N1,2.13
7,CN(CC1(O)CCN(c2ccccn2)C1)C(=O)Cc1ccsc1 (stereo not given),-11.7
8,CCn1ncc(CN2C[C@@H]3CCCN3C[C@@H]2CCSC)c1C,-27.3
9,O=C1NC2(Cc3ccccc31)CN(CC1CCCC1)C2,7.58
10,OCc1c(Cl)ncn1-c1ccccc1,-8.99
11,CCCn1nnnc1CN(CC)CC1COc2ccccc2O1 (stereo not given),13.3
12,Cc1noc(C2CCCN(C(=O)c3cc(Cl)cn3C)C2)n1 (stereo not given),1.33
13,CN1CCN(S(=O)(=O)c2ccc(Sc3nccn3C)nc2)CC1,10.2
14,CS(=O)(=O)CCn1ccc(NC(=O)c2c(F)cccc2F)n1,18.2
15,O=C(O)c1ccn(-c2ccc(NC(=O)c3ccccc3Cl)cc2)n1,-140
16,Cc1ccc(F)c(S(=O)(=O)NCc2cccc(CS(C)(=O)=O)c2)c1,-7.61
17,Cc1cc(C)c(CNC(=O)NCCNc2ccccn2)c(=O)[nH]1,-37
18,N#Cc1cccnc1N1CCCN(C(=O)CCc2cccs2)CC1,-15.8
19,CN(Cc1ccco1)Cc1ccccc1CNC(=O)c1csnn1,7.88
20,CCOCC(O)CN1CCN(C(=O)c2ccc(N(C)C)nc2)CC1 (stereo not given),-5.18
21,CN(Cc1cnn(C)c1)C(=O)c1ccnc(OC2CCC2)c1,3.82
22,Cc1cnn(CC2CCCN2C(=O)CCc2ccco2)c1 (stereo not given),-4.7

row,Structure (SMILES),cytotoxicity at 10 µM [%]
1,Cc1cc(C)n(CC2CN(Cc3ccc(C(N)=O)cc3)CCO2)n1 (stereo not given),-15.1
2,CCC(C)NC(=O)CS(=O)(=O)Cc1nc(-c2cccs2)no1 (stereo not given),2.04
3,N#CCCN(Cc1ccccn1)Cn1cc(Cl)cn1,1.49
4,CCc1noc(CC)c1CC(=O)N1CCN(C(C#N)C(C)C)CC1 (stereo not given),-9.66
5,CC(C)OCc1cccc(NC(=O)N(C)Cc2ncnn2C)c1,4
6,COc1ccsc1C(=O)Nc1cc(Br)c(=O)n(C)c1,-11
7,COc1ccc(CSc2nnc(N)n2C2CC2)cc1Cl,0.00426
8,CCC(C)NS(=O)(=O)c1ccc(C(=O)N(C)C2(C#N)CCC2)cc1 (stereo not given),16.1
9,OC(COCc1ccccc1F)CN1CCC(Cn2cccn2)CC1 (stereo not given),-10.2
10,Cc1cnc(NCc2ccc(S(=O)(=O)N(C)C(C)C)cc2)nc1C,10.2
11,CCOC1CCN(CCc2nc(-c3cccc(Cl)c3)no2)CC1,-0.139
12,OC1(CNC2CCN(Cc3ccncc3)CC2)CCc2ccccc21 (stereo not given),-1.41
13,NC(=O)CCCNC(=O)COc1ccccc1C(F)(F)F,2.49
14,c1nc(N2CCCCC2Cn2cncn2)c2ccsc2n1 (stereo not given),-2.49
15,COc1cccc(S(=O)(=O)CCN2CCCN(C(C)=O)CC2)c1,-10.4
16,Cn1cc(CN2CCC[C@]3(C[C@H](Oc4ccccn4)CO3)C2)cn1,5.44
17,CC(C)(C)CC(=O)N1C[C@H]2CCN[C@H]2C1,4.19
18,O=C(c1cscn1)N1CCc2ncc(CN3CCOCC3)n2CC1,-75.6
19,O=C(c1ccnnc1)N1C[C@@H]2COC[C@]2(COCC2CC2)C1,-73.2
20,Cn1cc(-c2nnn3c2COC(CNCc2ccccn2)C3)cn1 (stereo not given),0.298
21,Nc1ncccc1CN1CCCn2nc(CCC(=O)NC3CC3)cc2C1,1.45
22,O=C1CCOCCN1Cc1ccc(Cl)c(Cl)c1,3.3

row,Structure (SMILES),cytotoxicity at 10 µM [%]
1,NC(=O)Cn1ccnc1C1CCCN(Cc2ccccc2OC(F)F)C1 (stereo not given),-22
2,CCc1cnc(C)nc1NCc1cnc2c(c1)CCC2,8.83
3,Cc1ccc(-n2ccnc2-c2cn(C3CCNCC3)nn2)c(Cl)c1,3.07
4,Cc1cc(C)nc(NCc2nnc3n2CCCCC3)n1,-10.6
5,CC(Nc1nc(-c2ccncc2)nc2c1CCNC2)c1ccccc1 (stereo not given),-9.94
6,Cc1cc(C)n(C2CCN(C(=O)CN3C(=O)CSc4ccccc43)C2)n1 (stereo not given),-15.3
7,CCN1CC(C(=O)NCc2nc(C3CCCCC3)no2)CC1=O (stereo not given),-3.68
8,CC(=O)c1ccc(-c2cnn(CC(=O)Nc3ccnn3C)c2)nc1,1.99
9,C=C(C)COc1cccc(C(=O)N2CCC3(CC2)CN(C)CCN3C)c1,-52.4
10,CCCc1cc(C(=O)N(C)Cc2cnn(-c3cccc(OC)c3)c2)[nH]n1,-2.4
11,COc1ccccc1-n1cc(C(=O)NCCCn2nc(C)nc2C)cn1,5.02
12,CC(C)[C@H]1CN(Cc2ccccc2C#N)C[C@@H]1NC(=O)C1CCOCC1,1.47
13,COc1ccc(NC2CCCN(Cc3cnc(N(C)C)s3)C2)cc1 (stereo not given),0.88
14,Cc1nc2c(c(NC3CCN(Cc4cccnc4)CC3)n1)CCNCC2,-1.14
15,Cc1nnc2n1CCN(Cc1ncc(-c3ccc(F)cc3)o1)C2,-10.7
16,Cc1nc(C2CCCN2CC(=O)N2CCc3ccccc32)no1 (stereo not given),-19.6
17,CCc1nc(C2CCCN2CCC(=O)N2CCc3ccccc32)no1 (stereo not given),-23.7
18,COc1ccc(C2=CCN(C(=O)CN(C)Cc3ccco3)CC2)cc1,-6.16
19,O=C(Cc1ccccc1)NCCNC(=O)c1scnc1Cl,-1.55
20,Cn1ccc(C(=O)NCc2ccc(N3CCCCC3)nc2)cc1=O,-10.8
21,CCc1csc(C2CCCN(C(=O)COc3cc(C)on3)C2)n1 (stereo not given),-9.71
22,Cc1cccc(NC(=O)N2CCN(Cc3noc(C4CC4)n3)CC2)c1,-10.1

row,Structure (SMILES),cytotoxicity at 10 µM [%]
1,COC(=O)c1cccc(NC(=O)CCn2nc(-c3cccs3)oc2=O)c1,-8.13
2,CC(C)CCN(C)C(=O)c1nc(S(C)(=O)=O)n2ccccc12,-9.91
3,CC(Cn1ccnc1)NC(=O)NCCc1ccccn1 (stereo not given),-6.05
4,COc1ccc(C2=CCN(C(=O)CN(C)CC(C)C#N)CC2)cc1 (stereo not given),-9.52
5,Cc1ccn(-c2ccc(C(=O)N3CCCC(n4ccnc4)C3)cc2)n1 (stereo not given),-8.31
6,COc1ncccc1C(=O)N1CCCC(c2cc(C)[nH]n2)C1 (stereo not given),-7.49
7,CCN(Cc1cccc2c1OCO2)C(=O)Nc1ccncc1,2.58
8,CC(C)c1nc2c(n1C)CCN(CC(=O)Nc1nccs1)C2,1.88
9,OCCN(Cc1ccncc1)CC1(c2ccc(Cl)cc2)CC1,9.39
10,Cn1cc(C(=O)NC[C@H]2OC[C@@H]3CCN(C4CCOCC4)C[C@@H]32)cn1,8.01
11,CO[C@@H]1CCN(Cc2cccs2)[C@@H]2CN(Cc3ccncc3)C[C@@H]21,3.93
12,CC(=O)N1CCc2ncn(C)c2C1C(=O)N1CCCC1 (stereo not given),1.9
13,COc1ccc2ccccc2c1CNCC1CCS(=O)(=O)C1 (stereo not given),4.51
14,COCCNC(=O)[C@@]12CCO[C@@H]1CCN(Cc1ccncc1)C2,-77.3
15,Cc1ccc(CN2C[C@@H]3[C@@H](C2)OCC(=O)N3Cc2ccncc2)s1,-67.7
16,CS(=O)(=O)N1CCc2ccc(=O)n(CCN3CCCC3)c2CC1,0.108
17,Cc1n[nH]c(C)c1CNCC(O)c1cccc(Cl)c1 (stereo not given),4.91
18,O=C(c1ccsc1)N1CCc2onc(COc3ccccn3)c2C1,6.43
19,CCN1C(=O)CCC12CCCN(Cc1nccs1)C2 (stereo not given),-73.5
20,c1cnc(N2CCC3(COCCN(CC4CC4)C3)C2)nc1 (stereo not given),0.668
21,CCOCCC(=O)N1C[C@@H]2CC[C@H]1CN(Cc1ccncc1)C2,-11.1
22,Cc1nnsc1CN1C[C@@H]2CC[C@H]1CN(Cc1ccccc1)C2,0.929
